Results from ChEMBL document CHEMBL4052588, “Design of a Biased Potent Small Molecule Inhibitor of the Bromodomain and PHD Finger-Containing (BRPF) Proteins Suitable for Cellular and in Vivo Studies” (J Med Chem, 2017).

Assays:
[1] = biological target: Transcription initiation factor TFIID subunit 1, TAF1 (Homo sapiens) (UniProt P21675); assay: Inhibition of human His tagged TAF1 incubated for 30 mins followed by addition of biotinylated peptide and further incubation for 30 mins measured by AlphaScreen assay
[2] = Apparent permeability across apical side to basolateral side in human Caco2 cells at 10 uM after 2 hrs by LC-MS/MS analysis; assay type: ADME, cell-based; details: Caco-2
[3] = Apparent permeability from basolateral to apical side in human Caco2 cells at 10 uM after 2 hrs by LC-MS/MS analysis; assay type: ADME, cell-based; details: Caco-2
[4] = Clearance in CD-1 mouse blood at 1 mg/kg, iv administered as bolus; assay type: ADME, organism-based; details: whole blood
How it was run: (§1)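 Female CD-1 mice (n = 3), single dosing: intravenous 1.0 mg/kg, or oral 3.0 mg/kg given as a suspension. Blood levels were followed over time to derive clearance, volume of distribution, elimination half-life, Cmax, Tmax, AUC0−∞, oral bioavailability and fraction absorbed.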

[5] = AUC (0 to infinity) in CD-1 mouse blood at 3 mg/kg, po; assay type: ADME, organism-based; parameters: dose 3 mg/kg, time infinity, route oral; details: whole blood
How it was run: as §1

OCI-LY19 = assay: Growth inhibition of human OCI-LY19 cells after 72 hrs; assay type: functional; details: OCI-LY19, 72 h
NOMO-1 = assay: Growth inhibition of human NOMO1 cells after 72 hrs; assay type: functional; details: NOMO-1, 72 h
HepG2 = assay: Growth inhibition of human HepG2 cells after 72 hrs; assay type: functional; details: HepG2, 72 h
[6] = biological target: T1, Bromodomain-containing protein 1 (Homo sapiens, UniProt O95696); assay: Inhibition of human His tagged BRPF2 incubated for 30 mins followed by addition of biotinylated peptide and further incubation for 30 mins measured by AlphaScreen assay
T1 sequence (O95696 whole entry): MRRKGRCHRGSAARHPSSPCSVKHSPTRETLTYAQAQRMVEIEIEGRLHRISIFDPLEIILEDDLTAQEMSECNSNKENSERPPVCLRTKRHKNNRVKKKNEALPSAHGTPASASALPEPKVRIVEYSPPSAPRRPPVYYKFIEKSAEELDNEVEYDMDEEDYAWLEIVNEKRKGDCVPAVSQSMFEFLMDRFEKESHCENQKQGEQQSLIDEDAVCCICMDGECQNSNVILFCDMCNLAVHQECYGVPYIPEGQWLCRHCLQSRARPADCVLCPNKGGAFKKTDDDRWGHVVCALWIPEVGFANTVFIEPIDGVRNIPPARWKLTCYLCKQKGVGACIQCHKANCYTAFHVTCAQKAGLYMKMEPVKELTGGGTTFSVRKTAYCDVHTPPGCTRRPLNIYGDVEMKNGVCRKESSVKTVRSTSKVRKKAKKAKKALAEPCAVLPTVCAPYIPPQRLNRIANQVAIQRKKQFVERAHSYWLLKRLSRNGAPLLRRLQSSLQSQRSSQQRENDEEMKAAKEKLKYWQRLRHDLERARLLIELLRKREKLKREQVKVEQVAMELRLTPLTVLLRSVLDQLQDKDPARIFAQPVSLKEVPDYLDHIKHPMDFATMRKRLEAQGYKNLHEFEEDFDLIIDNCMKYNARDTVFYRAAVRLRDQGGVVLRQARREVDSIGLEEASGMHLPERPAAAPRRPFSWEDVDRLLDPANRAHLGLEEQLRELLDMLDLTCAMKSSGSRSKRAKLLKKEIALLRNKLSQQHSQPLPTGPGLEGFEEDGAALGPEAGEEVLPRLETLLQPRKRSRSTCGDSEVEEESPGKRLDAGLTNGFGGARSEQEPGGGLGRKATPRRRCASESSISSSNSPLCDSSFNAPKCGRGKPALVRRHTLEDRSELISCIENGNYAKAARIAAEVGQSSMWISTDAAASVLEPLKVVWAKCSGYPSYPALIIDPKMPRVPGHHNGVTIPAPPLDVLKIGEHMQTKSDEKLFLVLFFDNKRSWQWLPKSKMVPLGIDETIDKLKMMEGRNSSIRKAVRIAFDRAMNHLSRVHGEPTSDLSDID

[7] = biological target: T1, Bromodomain-containing protein 1; assay: Binding affinity to human BRPF2 by isothermal titration calorimetry
[8] = biological target: T2, Bromodomain and PHD finger-containing protein 3 (Homo sapiens, UniProt Q9ULD4); assay: Binding affinity to human BRPF3 by isothermal titration calorimetry
T2 sequence (Q9ULD4 whole entry): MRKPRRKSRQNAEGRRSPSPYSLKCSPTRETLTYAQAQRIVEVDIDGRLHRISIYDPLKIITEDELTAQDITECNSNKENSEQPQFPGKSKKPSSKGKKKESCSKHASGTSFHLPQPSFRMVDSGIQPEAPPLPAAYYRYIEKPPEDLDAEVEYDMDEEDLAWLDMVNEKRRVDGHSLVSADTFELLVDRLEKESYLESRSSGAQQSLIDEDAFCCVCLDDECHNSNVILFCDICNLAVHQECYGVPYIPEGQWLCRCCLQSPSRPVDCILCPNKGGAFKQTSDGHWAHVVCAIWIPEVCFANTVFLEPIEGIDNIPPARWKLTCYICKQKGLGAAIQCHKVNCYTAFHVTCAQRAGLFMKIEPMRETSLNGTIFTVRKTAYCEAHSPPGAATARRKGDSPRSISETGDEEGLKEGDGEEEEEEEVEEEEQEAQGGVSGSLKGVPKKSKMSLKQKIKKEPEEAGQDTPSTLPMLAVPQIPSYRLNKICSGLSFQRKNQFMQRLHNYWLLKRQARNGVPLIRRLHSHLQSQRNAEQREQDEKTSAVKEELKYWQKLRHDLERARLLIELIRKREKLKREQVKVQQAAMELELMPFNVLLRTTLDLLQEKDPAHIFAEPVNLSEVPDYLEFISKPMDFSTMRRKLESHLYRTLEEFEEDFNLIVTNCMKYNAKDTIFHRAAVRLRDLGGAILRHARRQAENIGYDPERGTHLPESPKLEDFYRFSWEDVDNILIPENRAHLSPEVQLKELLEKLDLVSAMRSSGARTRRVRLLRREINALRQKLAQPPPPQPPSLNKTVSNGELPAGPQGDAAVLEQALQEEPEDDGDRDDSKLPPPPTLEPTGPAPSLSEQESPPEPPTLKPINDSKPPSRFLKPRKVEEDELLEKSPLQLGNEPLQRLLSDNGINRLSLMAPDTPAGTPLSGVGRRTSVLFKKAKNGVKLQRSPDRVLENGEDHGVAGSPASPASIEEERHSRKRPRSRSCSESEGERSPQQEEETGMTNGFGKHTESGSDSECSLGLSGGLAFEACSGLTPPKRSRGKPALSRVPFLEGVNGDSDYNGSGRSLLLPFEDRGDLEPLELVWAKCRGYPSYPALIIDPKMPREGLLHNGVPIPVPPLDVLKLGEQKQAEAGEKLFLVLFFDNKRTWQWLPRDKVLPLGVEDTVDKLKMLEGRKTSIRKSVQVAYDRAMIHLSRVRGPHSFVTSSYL

[9] = Oral bioavailability in CD-1 mouse at 3 mg/kg; assay type: ADME, organism-based; details: in vivo
How it was run: as §1

Transcription initiation factor TFIID subunit 1, TAF1 (Homo sapiens), sequence (P21675 whole entry, looked up): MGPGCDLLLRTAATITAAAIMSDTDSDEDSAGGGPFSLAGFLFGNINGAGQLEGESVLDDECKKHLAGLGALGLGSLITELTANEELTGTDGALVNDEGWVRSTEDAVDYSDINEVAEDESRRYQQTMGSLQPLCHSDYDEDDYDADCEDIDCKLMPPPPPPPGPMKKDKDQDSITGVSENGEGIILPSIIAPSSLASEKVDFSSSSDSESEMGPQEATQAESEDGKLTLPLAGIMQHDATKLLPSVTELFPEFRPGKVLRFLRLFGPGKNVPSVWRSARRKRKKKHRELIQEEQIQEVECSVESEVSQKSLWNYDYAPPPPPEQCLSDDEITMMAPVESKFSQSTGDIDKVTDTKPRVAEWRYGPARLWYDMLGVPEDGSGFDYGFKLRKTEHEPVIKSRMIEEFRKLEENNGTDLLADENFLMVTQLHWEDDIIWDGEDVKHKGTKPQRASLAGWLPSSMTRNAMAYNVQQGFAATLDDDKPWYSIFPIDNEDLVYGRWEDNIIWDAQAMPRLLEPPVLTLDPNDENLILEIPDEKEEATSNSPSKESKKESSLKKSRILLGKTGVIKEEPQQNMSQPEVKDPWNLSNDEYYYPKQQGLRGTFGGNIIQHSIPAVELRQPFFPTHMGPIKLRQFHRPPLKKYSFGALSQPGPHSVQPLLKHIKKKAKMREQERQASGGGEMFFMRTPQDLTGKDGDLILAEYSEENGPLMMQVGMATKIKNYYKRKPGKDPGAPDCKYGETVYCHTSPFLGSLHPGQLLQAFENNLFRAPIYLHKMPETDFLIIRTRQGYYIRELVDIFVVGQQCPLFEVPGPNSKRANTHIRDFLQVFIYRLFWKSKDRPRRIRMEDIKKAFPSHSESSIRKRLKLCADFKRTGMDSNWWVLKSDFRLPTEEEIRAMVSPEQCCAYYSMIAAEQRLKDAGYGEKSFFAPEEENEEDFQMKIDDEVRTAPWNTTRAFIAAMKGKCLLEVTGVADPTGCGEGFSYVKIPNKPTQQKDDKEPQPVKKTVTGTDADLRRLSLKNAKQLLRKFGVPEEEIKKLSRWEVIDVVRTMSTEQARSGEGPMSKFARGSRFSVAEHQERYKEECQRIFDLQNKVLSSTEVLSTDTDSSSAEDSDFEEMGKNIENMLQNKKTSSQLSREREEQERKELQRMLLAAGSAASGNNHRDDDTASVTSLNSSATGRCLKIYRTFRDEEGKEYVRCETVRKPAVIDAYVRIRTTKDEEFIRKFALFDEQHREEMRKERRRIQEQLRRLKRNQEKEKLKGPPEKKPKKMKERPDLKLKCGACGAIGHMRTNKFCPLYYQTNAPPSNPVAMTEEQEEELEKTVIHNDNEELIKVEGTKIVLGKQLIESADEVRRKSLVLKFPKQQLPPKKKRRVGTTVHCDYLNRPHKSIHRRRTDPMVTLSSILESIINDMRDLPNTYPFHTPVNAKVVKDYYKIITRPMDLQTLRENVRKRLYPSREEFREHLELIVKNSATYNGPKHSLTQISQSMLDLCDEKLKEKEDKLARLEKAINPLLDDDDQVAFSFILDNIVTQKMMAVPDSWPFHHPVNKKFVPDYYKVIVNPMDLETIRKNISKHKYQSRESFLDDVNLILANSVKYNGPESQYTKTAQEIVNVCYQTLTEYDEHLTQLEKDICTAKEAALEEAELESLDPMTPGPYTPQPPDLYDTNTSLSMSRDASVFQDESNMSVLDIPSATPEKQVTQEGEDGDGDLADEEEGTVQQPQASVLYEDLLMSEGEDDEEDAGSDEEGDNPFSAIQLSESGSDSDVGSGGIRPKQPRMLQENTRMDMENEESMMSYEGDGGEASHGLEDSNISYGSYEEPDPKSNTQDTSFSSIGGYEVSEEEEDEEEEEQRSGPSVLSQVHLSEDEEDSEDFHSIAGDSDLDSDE

IC50 [1] [nM] | Papp A→B at 2 h, 10 µM [2] [×10⁻⁶ cm/s] | Papp B→A at 2 h, 10 µM [3] [×10⁻⁶ cm/s] | clearance [4] [mL/min/kg] | AUC(0-inf) [5] [ng·h/mL] | GI50 (OCI-LY19) [nM] | GI50 (HepG2) [nM] | IC50 [6] [nM] | Kd [7] [nM] | Kd [8] [nM] | bioavailability [9] [%] | SMILES | GI50 (NOMO-1) [nM]
> 20000 | – | – | – | – | – | – | – | – | – | – | CCc1cc2cc(NS(=O)(=O)c3ccc(C#N)cc3)ccc2n(CC)c1=O | –
– | 10 | 50 | 4 | 5700 | 1000 to 10000 | 1000 to 10000 | 760 | 210 | 940 | 49 | Cc1cc2cc(NS(=O)(=O)c3ccc(C#N)cc3)ccc2n(C)c1=O | 4600
